Results on 1 compound are retold here after ChEMBL document CHEMBL4043093, “2-Oxo-3, 4-dihydropyrimido[4, 5-d]pyrimidinyl derivatives as new irreversible pan fibroblast growth factor receptor (FGFR) inhibitors” (Eur J Med Chem, 2017).

Test [1] deals with Mast/stem cell growth factor receptor Kit (Homo sapiens), P10721 [V559D,V654A]. Description: Inhibition of human partial length KIT V559D/V654A double mutant (Y545 to D952 residues) expressed in Escherichia coli BL21 assessed as residual activity at 1000 nM after 30 mins by Kinomescan method relative to control. The gist of the method:
(§1)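 KINOMEscan binding panel of 456 kinases, with the test compound at a single concentration of 1 µM. Read-out is Percent Control.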

The target of test [2] is Dual specificity tyrosine-phosphorylation-regulated kinase 1A (Homo sapiens) (UniProt Q13627). Description: Inhibition of wild-type human partial length DYRK1A (H129 to S509 residues) expressed in HEK293 cells assessed as residual activity at 1000 nM after 30 mins by Kinomescan method relative to control. It is filed as cell-based.
Test [3] has as its system Tyrosine-protein kinase ABL1 (Homo sapiens), P00519 [F317L]. In words: Inhibition of human non-phosphorylated ABL1 F317L mutant (S229 to K512 residues) expressed in HEK293 cells assessed as residual activity at 1000 nM after 30 mins by Kinomescan method relative to control. The format is cell-based. The gist of the method: as §1
Test [4] concerns the target Protein kinase C delta type (Homo sapiens) (UniProt Q05655). In words: Inhibition of wild-type human partial length PRKCD (Q328 to D676 residues) expressed in Escherichia coli BL21 assessed as residual activity at 1000 nM after 30 mins by Kinomescan method relative to control.
The subject of test [5] is Serine/threonine-protein kinase B-raf (Homo sapiens), P15056 [V600E]. Description: Inhibition of human partial length BRAF V600E mutant (S429 to E741 residues) expressed in HEK293 cells assessed as residual activity at 1000 nM after 30 mins by Kinomescan method relative to control. It is filed as cell-based. In a few lines:
as §1

Test [6] deals with Myotonin-protein kinase (Homo sapiens) (UniProt Q09013). Description: Inhibition of wild-type human partial length DMPK (V47 to V415 residues) expressed in Escherichia coli BL21 assessed as residual activity at 1000 nM after 30 mins by Kinomescan method relative to control.
Test [7] addresses Homeodomain-interacting protein kinase 2 (Homo sapiens) (UniProt Q9H2X6). In words: Inhibition of wild-type human partial length HIPK2 (M153 to S564 residues) expressed in HEK293 cells assessed as residual activity at 1000 nM after 30 mins by Kinomescan method relative to control. The format is cell-based.
Test [8] relates to Tyrosine-protein kinase ABL1 (Homo sapiens), P00519 [H396P]. Description: Inhibition of human non-phosphorylated ABL1 H396P mutant (S229 to K512 residues) expressed in HEK293 cells assessed as residual activity at 1000 nM after 30 mins by Kinomescan method relative to control. The format is cell-based. In a few lines:
as §1

Test [9] addresses Mitogen-activated protein kinase kinase kinase 11 (Homo sapiens) (UniProt Q16584). Description: Inhibition of wild-type human partial length MLK3 (I77 to W399 residues) expressed in Escherichia coli BL21 assessed as residual activity at 1000 nM after 30 mins by Kinomescan method relative to control.
The target of test [10] is cAMP-dependent protein kinase catalytic subunit alpha (Homo sapiens) (UniProt P17612). In words: Inhibition of wild-type human partial length PKAC-alpha (G10 to F351 residues) expressed in Escherichia coli BL21 assessed as residual activity at 1000 nM after 30 mins by Kinomescan method relative to control.
Test [11] deals with Ribosomal protein S6 kinase alpha-1 (Homo sapiens) (UniProt Q15418). Description: Inhibition of wild-type human partial length N-terminal RSK1 Kinase domain 1 (M1 to E388 residues) expressed in Escherichia coli BL21 assessed as residual activity at 1000 nM after 30 mins by Kinomescan method relative to control.
The target of test [12] is Receptor tyrosine-protein kinase erbB-3 (Homo sapiens) (UniProt P21860). In words: Inhibition of wild-type human partial length ERBB3 (G684 to A987 residues) expressed in HEK293 cells assessed as residual activity at 1000 nM after 30 mins by Kinomescan method relative to control. It is filed as cell-based.
Chain of Receptor tyrosine-protein kinase erbB-3 (Homo sapiens) (P21860 whole entry, the tested form may be a part): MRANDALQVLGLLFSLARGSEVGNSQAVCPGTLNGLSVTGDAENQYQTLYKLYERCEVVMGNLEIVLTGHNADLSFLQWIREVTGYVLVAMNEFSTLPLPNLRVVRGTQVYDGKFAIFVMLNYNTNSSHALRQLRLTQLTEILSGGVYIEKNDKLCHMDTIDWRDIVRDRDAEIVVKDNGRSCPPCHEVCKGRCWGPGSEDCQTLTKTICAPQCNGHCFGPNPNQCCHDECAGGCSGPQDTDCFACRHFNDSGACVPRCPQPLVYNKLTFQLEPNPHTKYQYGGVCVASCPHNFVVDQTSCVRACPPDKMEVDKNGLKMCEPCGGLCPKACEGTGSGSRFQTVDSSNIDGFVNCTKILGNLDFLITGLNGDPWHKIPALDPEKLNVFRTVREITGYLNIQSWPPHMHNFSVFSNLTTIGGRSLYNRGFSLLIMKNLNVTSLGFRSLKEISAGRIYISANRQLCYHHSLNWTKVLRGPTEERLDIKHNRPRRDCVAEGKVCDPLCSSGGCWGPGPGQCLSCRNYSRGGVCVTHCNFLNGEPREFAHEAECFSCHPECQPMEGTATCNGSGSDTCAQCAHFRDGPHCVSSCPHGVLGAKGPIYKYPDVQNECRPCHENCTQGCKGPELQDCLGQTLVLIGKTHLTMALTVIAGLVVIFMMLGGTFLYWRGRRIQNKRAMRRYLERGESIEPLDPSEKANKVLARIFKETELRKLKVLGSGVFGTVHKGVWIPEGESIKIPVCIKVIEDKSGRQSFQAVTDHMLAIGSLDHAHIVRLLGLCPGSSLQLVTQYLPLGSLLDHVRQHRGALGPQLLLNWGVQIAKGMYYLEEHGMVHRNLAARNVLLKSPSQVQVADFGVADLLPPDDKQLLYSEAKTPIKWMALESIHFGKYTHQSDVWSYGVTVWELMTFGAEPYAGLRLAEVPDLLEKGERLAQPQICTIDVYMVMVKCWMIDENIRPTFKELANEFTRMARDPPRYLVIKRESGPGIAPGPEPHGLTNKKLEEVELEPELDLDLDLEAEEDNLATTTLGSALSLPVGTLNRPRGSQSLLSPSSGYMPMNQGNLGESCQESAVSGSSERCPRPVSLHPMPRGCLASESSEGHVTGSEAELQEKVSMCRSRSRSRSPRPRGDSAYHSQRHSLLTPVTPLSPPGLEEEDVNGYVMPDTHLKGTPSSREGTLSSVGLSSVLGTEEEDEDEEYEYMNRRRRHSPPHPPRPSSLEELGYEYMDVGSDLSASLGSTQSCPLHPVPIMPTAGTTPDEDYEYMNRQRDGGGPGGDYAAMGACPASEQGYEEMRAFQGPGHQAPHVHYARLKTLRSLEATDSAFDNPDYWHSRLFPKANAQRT
The target in test [13] is Serine/threonine-protein kinase ULK2 (Homo sapiens) (UniProt Q8IYT8). Description: Inhibition of wild-type human partial length ULK2 (M1 to S301 residues) expressed in HEK293 cells assessed as residual activity at 1000 nM after 30 mins by Kinomescan method relative to control. The format is cell-based.
Test [14] deals with Phosphatidylinositol 4,5-bisphosphate 3-kinase catalytic subunit delta isoform (Homo sapiens) (UniProt O00329). In words: Inhibition of wild-type human partial length PIK3CD (R108 to Q1044 residues) expressed in HEK293 cells assessed as residual activity at 1000 nM after 30 mins by Kinomescan method relative to control. The format is cell-based.
Test [15] deals with Mast/stem cell growth factor receptor Kit (Homo sapiens), P10721 [V559D,T670I]. In words: Inhibition of human partial length KIT V559D/T670I double mutant (Y545 to D952 residues) expressed in Escherichia coli BL21 assessed as residual activity at 1000 nM after 30 mins by Kinomescan method relative to control. In a few lines:
as §1

For test [16], the target named is Inhibitor of nuclear factor kappa-B kinase subunit alpha (Homo sapiens) (UniProt O15111). Description: Inhibition of wild-type human full length IKK-alpha (M1 to E745 residues) expressed in HEK293 cells assessed as residual activity at 1000 nM after 30 mins by Kinomescan method relative to control. It is filed as cell-based. The gist of the method: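 Single-concentration screen at 1 µM across a 456-kinase KINOMEscan panel. The read-out is Percent Control for each kinase.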

In test [17] the target is Tyrosine-protein kinase Blk (Homo sapiens) (UniProt P51451). Description: Inhibition of wild-type human partial length BLK (G211 to L503 residues) expressed in Escherichia coli BL21 assessed as residual activity at 1000 nM after 30 mins by Kinomescan method relative to control.
Chain of Tyrosine-protein kinase Blk (Homo sapiens) (P51451 2-505 limits assumed): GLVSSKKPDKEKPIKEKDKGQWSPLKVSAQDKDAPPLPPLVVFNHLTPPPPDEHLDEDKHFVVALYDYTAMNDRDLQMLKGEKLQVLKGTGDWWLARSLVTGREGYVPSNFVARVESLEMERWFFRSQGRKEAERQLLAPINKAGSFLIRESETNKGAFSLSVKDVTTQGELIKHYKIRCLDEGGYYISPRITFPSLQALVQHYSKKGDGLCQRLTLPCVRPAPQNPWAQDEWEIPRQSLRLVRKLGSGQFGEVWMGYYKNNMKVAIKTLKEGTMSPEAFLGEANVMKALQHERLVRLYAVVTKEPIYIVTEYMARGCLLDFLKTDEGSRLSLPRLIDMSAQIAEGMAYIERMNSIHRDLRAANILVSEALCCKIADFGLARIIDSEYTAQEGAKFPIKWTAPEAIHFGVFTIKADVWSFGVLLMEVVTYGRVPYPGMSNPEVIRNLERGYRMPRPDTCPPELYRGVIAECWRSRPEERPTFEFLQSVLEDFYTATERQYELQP
Test [18] deals with Epidermal growth factor receptor (Homo sapiens) (UniProt P00533). Description: Inhibition of wild-type human partial length EGFR (R669 to V1011 residues) expressed in Escherichia coli BL21 assessed as residual activity at 1000 nM after 30 mins by Kinomescan method relative to control.
Test [19] has as its target Myosin light chain kinase 2, skeletal/cardiac muscle (Homo sapiens) (UniProt Q9H1R3). Description: Inhibition of wild-type human partial length MYLK2 (D258 to K570 residues) expressed in Escherichia coli BL21 assessed as residual activity at 1000 nM after 30 mins by Kinomescan method relative to control.
In test [20] the target is Receptor tyrosine-protein kinase erbB-4 (Homo sapiens) (UniProt Q15303). In words: Inhibition of wild-type human partial length ERBB4 (L690 to K994 residues) expressed in Escherichia coli BL21 assessed as residual activity at 1000 nM after 30 mins by Kinomescan method relative to control.
Chain of Receptor tyrosine-protein kinase erbB-4 (Homo sapiens) (Q15303 whole entry, the tested form may be a part): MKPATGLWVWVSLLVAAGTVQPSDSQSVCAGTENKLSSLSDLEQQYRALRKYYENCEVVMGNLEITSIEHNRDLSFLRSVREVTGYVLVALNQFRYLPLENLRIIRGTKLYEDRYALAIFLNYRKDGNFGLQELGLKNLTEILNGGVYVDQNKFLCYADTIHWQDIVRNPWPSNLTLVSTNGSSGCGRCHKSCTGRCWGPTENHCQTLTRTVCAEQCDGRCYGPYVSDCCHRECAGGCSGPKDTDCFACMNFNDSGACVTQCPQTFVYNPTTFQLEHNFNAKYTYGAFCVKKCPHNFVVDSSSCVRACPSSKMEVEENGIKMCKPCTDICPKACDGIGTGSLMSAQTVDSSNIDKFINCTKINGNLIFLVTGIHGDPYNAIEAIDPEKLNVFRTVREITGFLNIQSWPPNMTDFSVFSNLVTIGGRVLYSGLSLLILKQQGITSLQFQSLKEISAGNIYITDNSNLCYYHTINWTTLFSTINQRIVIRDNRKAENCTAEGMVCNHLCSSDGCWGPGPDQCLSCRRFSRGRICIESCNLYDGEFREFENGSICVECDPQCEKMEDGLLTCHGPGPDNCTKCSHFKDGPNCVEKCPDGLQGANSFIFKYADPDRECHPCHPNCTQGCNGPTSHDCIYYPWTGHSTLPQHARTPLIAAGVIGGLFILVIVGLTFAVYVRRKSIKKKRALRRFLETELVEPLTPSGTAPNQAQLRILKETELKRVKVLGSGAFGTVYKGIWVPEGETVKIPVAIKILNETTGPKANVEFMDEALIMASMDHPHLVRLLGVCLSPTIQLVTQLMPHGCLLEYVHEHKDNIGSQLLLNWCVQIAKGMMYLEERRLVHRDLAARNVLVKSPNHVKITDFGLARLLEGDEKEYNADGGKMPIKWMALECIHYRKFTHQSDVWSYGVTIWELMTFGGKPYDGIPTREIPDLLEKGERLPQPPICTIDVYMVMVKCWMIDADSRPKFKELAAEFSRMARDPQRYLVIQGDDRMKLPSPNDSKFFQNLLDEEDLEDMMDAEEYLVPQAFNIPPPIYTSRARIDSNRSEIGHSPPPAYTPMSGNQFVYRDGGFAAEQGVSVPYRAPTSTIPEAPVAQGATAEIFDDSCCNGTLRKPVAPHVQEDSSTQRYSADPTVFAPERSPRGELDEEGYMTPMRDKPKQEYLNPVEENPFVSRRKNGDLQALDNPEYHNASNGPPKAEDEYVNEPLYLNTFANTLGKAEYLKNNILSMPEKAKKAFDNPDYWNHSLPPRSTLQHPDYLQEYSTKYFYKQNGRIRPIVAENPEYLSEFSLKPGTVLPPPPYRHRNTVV
The target in test [21] is Serine/threonine-protein kinase WNK1 (Homo sapiens) (UniProt Q9H4A3). Description: Inhibition of wild-type human partial length WNK1 (Q194 to A490 residues) expressed in HEK293 cells assessed as residual activity at 1000 nM after 30 mins by Kinomescan method relative to control. It is filed as cell-based.
Test [22] concerns the target Serine/threonine-protein kinase Nek11 (Homo sapiens) (UniProt Q8NG66). Description: Inhibition of wild-type human partial length NEK11 (M1 to E313 residues) expressed in HEK293 cells assessed as residual activity at 1000 nM after 30 mins by Kinomescan method relative to control. The format is cell-based.

Chain of Homeodomain-interacting protein kinase 2 (Homo sapiens) (Q9H2X6 whole entry, looked up, the tested form may be a part): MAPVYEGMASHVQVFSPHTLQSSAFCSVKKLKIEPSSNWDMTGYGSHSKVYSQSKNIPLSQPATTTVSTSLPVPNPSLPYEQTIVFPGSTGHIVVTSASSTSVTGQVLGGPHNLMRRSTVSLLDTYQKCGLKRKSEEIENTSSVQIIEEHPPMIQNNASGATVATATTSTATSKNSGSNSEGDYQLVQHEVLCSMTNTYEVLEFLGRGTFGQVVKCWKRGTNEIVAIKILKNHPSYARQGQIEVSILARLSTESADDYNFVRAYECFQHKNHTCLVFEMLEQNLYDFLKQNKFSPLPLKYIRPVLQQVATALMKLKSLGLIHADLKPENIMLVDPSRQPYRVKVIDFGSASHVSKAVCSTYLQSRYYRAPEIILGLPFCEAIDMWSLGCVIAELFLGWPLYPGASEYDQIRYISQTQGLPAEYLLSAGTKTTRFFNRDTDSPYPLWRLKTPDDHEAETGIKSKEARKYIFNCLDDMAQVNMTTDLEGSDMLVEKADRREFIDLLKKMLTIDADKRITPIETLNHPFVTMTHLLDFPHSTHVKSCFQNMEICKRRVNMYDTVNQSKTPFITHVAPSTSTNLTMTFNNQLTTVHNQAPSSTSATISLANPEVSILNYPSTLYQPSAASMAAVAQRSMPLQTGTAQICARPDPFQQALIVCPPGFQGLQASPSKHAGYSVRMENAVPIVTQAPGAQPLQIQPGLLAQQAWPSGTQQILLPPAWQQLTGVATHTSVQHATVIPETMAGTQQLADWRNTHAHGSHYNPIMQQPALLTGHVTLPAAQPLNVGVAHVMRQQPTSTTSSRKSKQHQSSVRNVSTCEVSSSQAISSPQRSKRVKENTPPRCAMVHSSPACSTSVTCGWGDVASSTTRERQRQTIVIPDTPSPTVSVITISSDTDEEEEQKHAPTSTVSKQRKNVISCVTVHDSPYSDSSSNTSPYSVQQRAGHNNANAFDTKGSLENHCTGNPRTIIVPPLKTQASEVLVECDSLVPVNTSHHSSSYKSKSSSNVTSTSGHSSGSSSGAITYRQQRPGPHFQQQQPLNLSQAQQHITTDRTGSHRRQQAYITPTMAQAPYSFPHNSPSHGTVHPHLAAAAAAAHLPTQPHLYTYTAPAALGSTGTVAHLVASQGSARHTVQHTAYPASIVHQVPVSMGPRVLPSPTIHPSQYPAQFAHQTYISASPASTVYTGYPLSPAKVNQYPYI
Chain of Serine/threonine-protein kinase B-raf (Homo sapiens), P15056 [V600E] (P15056 whole entry V600E, the tested form may be a part): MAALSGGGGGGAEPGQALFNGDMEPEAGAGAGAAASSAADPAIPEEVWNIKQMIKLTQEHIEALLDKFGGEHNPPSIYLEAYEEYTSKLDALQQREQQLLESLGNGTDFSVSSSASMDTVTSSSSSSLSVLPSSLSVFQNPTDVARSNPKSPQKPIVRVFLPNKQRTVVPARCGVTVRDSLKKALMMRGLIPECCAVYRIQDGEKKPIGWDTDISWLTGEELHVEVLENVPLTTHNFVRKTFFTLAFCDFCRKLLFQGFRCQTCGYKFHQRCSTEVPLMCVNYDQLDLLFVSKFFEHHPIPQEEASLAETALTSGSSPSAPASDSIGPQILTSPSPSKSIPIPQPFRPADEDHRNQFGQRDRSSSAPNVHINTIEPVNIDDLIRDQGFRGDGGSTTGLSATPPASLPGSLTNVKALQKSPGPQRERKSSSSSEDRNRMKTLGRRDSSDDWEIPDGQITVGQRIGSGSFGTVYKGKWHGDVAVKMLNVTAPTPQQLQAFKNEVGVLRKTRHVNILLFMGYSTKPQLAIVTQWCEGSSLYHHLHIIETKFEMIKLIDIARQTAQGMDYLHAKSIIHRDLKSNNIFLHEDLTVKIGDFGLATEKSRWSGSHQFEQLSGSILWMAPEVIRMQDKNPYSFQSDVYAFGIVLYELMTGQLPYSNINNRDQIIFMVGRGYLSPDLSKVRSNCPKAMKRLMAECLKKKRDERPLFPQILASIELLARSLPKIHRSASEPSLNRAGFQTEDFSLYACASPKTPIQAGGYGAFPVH

`COc1cc(OC)c(Cl)c(N2Cc3cnc(Nc4ccc(F)cc4)nc3N(C3CCN(C(=O)/C=C/CN(C)C)CC3)C2=O)c1Cl`: the Activity in test [1] is 99%; in [2] it was 98%; in test [3], 96%; in test [4], 93%; in [5], 83%; in test [6], 100%. Besides, the Activity in [7] stood at 100%; in test [8] it was 31%; in [9] it was 83%; in [10], 100%; in [11], 78%; in test [12] it was 100%. Besides, the Activity in [13] worked out at 100%; in test [14], 93%; in test [15] it was 82%; in test [16], 95%; in test [17], 0.6%; in test [18], 91%. Further, the Activity in test [19] worked out at 82%; in [20], 98%; in test [21], 59%; in [22], 100%.
